According to ChEMBL document CHEMBL1122677, “Ring-substituted 1,2-dialkylated 1,2-bis(hydroxyphenyl)ethanes. 3. Synthesis, estrogen receptor binding affinity, and evaluation of antiestrogenic and mammary tumor inhibiting activity of 2,2'-disubstituted butestrols and 6,6'-disubstituted metabutestrols” (1984):

Key:
[1] = biological target: Estrogen receptor (Bos taurus) (UniProt Q9XSB5+P49884); assay: Displacement of [3H]-estradiol from calf uterine estrogen receptor; type: protein assay
Summary of the method: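 Calf uterine cytosol incubated with [³H]estradiol and competitor at six concentrations, 4 °C for 16 h. Dextran-coated charcoal stopped incubation; supernatant radioactivity counted after centrifugation. Percent bound plotted vs log concentration; the molar concentrations of estradiol and test compound halving radioligand binding were read off and expressed as relative binding affinity.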

[2] = biological target: T1, Estrogen receptor (Mus musculus) (UniProt O08537+P19785); assay: (§1) Uterotrophic effect in mice at 0 ug; type: functional, tissue-based; design: unit not given here; conditions: Uterus
Summary of the method: (§2)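 Immature female NMRI mice, 20 days old (14.5 ± 1.2 g), in groups of 10, injected sc daily for 3 days with test compound in 0.1 mL olive oil. Uteri were removed 24 h after the last injection, Bouin-fixed, washed, dried and weighed. Groups were compared by Wilcoxon–Mann–Whitney U test.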

[3] = biological target: T1, Estrogen receptor (Mus musculus); assay: (§3) Uterotrophic effect in mice at 1 ug; type: functional, tissue-based; design: unit not given here; conditions: Uterus; summary of the method: as §2
[4] = biological target: T1, Estrogen receptor (Mus musculus); assay: (§4) Uterotrophic effect in mice at 10 ug; type: functional, tissue-based; design: unit not given here; conditions: Uterus; summary of the method: as §2
[5] = biological target: T1, Estrogen receptor (Mus musculus); assay: Uterotrophic effect in mice at 1 ug (alpha =0.01); type: functional, tissue-based; conditions: Uterus; summary of the method: as §2
[6] = biological target: T1, Estrogen receptor (Mus musculus); assay: Uterotrophic effect in mice at 100 ug (alpha =0.01); type: functional, tissue-based; conditions: Uterus; summary of the method: as §2
[7] = biological target: T1, Estrogen receptor (Mus musculus); assay: Uterotrophic effect in mice at 10 ug (alpha =0.01); type: functional, tissue-based; conditions: Uterus; summary of the method: as §2
[8] = biological target: T1, Estrogen receptor (Mus musculus); assay: Uterotrophic effect in mice at 1000 ug; type: functional, tissue-based; conditions: Uterus; summary of the method: as §2
[9] = biological target: T1, Estrogen receptor (Mus musculus); assay: Percent inhibition of uterotrophic effect in mice at 5 ug; type: functional
Summary of the method: (§5)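 Antiestrogenic read-out: inhibition of estrone-stimulated uterine growth in immature female NMRI mice, 20 days old, in groups of 10. Test compound in 0.1 mL olive oil was given sc daily for 3 days. Uteri were taken 24 h after the last dose, fixed in Bouin's solution, washed, dried and weighed.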

[10] = biological target: T1, Estrogen receptor (Mus musculus); assay: Percent inhibition of uterotrophic effect in mice at 50 ug; type: functional; summary of the method: as §5
[11] = biological target: T1, Estrogen receptor (Mus musculus); assay: Antiuterotrophic effect in mice at 0 ug; type: functional; summary of the method: as §5
[12] = biological target: T1, Estrogen receptor (Mus musculus); assay: Antiuterotrophic effect in mice at 5 ug; type: functional; design: unit not given here; summary of the method: as §5
[13] = biological target: T1, Estrogen receptor (Mus musculus); assay: Antiuterotrophic effect in mice at 50 ug; type: functional; design: unit not given here; summary of the method: as §5
[14] = biological target: T1, Estrogen receptor (Mus musculus); assay: Antiuterotrophic effect in mice at 500 ug; type: functional; design: unit not given here; summary of the method: as §5
[15] = biological target: T1, Estrogen receptor (Mus musculus); assay: Uterotrophic effect in mice at 10 ug (alpha=0.01); type: functional, tissue-based; conditions: Uterus; summary of the method: as §2
[16] = biological target: T1, Estrogen receptor (Mus musculus); assay: Uterotrophic effect in mice at 1 ug (alpha=0.01); type: functional, tissue-based; conditions: Uterus; summary of the method: as §2
[17] = biological target: T1, Estrogen receptor (Mus musculus); assay: as §1; type: functional, tissue-based; conditions: Uterus; summary of the method: as §2
[18] = biological target: T1, Estrogen receptor (Mus musculus); assay: Uterotrophic effect in mice at 100 ug; type: functional, tissue-based; conditions: Uterus; summary of the method: as §2
[19] = biological target: T1, Estrogen receptor (Mus musculus); assay: Percent inhibition of uterotrophic effect in mice at 500 ug; type: functional; summary of the method: as §5
Rattus norvegicus [20] = species on record: Rattus norvegicus; assay: Percent change in body weight in rats at 2 mg; type: functional
Summary of the method: (§6)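 DMBA-induced, hormone-dependent mammary adenocarcinoma in SD rats. Dose is per kg body weight and day, given once daily Monday–Thursday and doubled on Friday. Initial tumors were counted at the start and new tumors during the test. Tumors were scored as complete remission (not palpable), partial remission (≥50% size reduction), no change or progression. Tumor area and body weight change were recorded.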

Rattus norvegicus [21] = species on record: Rattus norvegicus; assay: Percent change in body weight in rats at 5 mg; type: functional; summary of the method: as §6
Rattus norvegicus [22] = species on record: Rattus norvegicus; assay: Percent unchanged tumors in DMBA-induced hormone dependent mammary carcinoma in rats at 5 mg dose; type: functional; summary of the method: as §6
Rattus norvegicus [23] = species on record: Rattus norvegicus; assay: Percent complete remission in DMBA-induced hormone dependent mammary carcinoma in rats at 5 mg dose; type: functional; summary of the method: as §6
Rattus norvegicus [24] = species on record: Rattus norvegicus; assay: Percent partial remission in DMBA-induced hormone dependent mammary carcinoma in rats at 5 mg dose; type: functional; summary of the method: as §6
Rattus norvegicus [25] = species on record: Rattus norvegicus; assay: Percent unchanged tumors in DMBA-induced hormone dependent mammary carcinoma in rats at 2 mg dose; type: functional; summary of the method: as §6
Rattus norvegicus [26] = species on record: Rattus norvegicus; assay: Initial tumor number of DMBA-induced hormone dependent mammary carcinoma in rats prior to 2 mg dose; type: functional; summary of the method: as §6
Rattus norvegicus [27] = species on record: Rattus norvegicus; assay: Final tumor number of DMBA-induced hormone dependent mammary carcinoma in rats after 2 mg dose; type: functional; summary of the method: as §6
Rattus norvegicus [28] = species on record: Rattus norvegicus; assay: Initial tumor number of DMBA-induced hormone dependent mammary carcinoma in rats prior to 5 mg dose; type: functional; summary of the method: as §6
Rattus norvegicus [29] = species on record: Rattus norvegicus; assay: Final tumor number of DMBA-induced hormone dependent mammary carcinoma in rats after 5 mg dose; type: functional; summary of the method: as §6
Rattus norvegicus [30] = species on record: Rattus norvegicus; assay: Percent partial remission in DMBA-induced hormone dependent mammary carcinoma in rats at 2 mg dose; type: functional; summary of the method: as §6
Rattus norvegicus [31] = species on record: Rattus norvegicus; assay: Percent progressive tumors in DMBA-induced hormone dependent mammary carcinoma in rats at 5 mg dose; type: functional; summary of the method: as §6
Rattus norvegicus [32] = species on record: Rattus norvegicus; assay: Percent change in total tumor area of DMBA-induced hormone dependent mammary carcinoma in rats at 2 mg dose (alpha <0.05); type: functional; summary of the method: as §6
Rattus norvegicus [33] = species on record: Rattus norvegicus; assay: Percent progressive tumors in DMBA-induced hormone dependent mammary carcinoma in rats at 2 mg dose; type: functional; summary of the method: as §6
Rattus norvegicus [34] = species on record: Rattus norvegicus; assay: Percent complete remission in DMBA-induced hormone dependent mammary carcinoma in rats at 2 mg dose; type: functional; summary of the method: as §6
Rattus norvegicus [35] = species on record: Rattus norvegicus; assay: Percent change in total tumor area of DMBA-induced hormone dependent mammary carcinoma in rats at 5 mg dose (alpha <0.05)
[36] = biological target: T1, Estrogen receptor (Mus musculus); assay: as §4; type: functional, tissue-based; conditions: Uterus; summary of the method: as §2
[37] = biological target: T1, Estrogen receptor (Mus musculus); assay: as §3; type: functional, tissue-based; conditions: Uterus; summary of the method: as §2
[38] = biological target: T1, Estrogen receptor (Mus musculus); assay: Uterotrophic effect in mice at 0.1 ug; type: functional, tissue-based; conditions: Uterus; summary of the method: as §2
[39] = biological target: T1, Estrogen receptor (Mus musculus); assay: Anti-estrogenic activity in mice at 0 ug; type: functional; summary of the method: as §5
[40] = biological target: T1, Estrogen receptor (Mus musculus); assay: Anti-estrogenic activity in mice at 50 ug; type: functional; summary of the method: as §5
[41] = biological target: T1, Estrogen receptor (Mus musculus); assay: Anti-estrogenic activity in mice at 500 ug; type: functional; summary of the method: as §5

T1 sequence (O08537 whole entry, looked up): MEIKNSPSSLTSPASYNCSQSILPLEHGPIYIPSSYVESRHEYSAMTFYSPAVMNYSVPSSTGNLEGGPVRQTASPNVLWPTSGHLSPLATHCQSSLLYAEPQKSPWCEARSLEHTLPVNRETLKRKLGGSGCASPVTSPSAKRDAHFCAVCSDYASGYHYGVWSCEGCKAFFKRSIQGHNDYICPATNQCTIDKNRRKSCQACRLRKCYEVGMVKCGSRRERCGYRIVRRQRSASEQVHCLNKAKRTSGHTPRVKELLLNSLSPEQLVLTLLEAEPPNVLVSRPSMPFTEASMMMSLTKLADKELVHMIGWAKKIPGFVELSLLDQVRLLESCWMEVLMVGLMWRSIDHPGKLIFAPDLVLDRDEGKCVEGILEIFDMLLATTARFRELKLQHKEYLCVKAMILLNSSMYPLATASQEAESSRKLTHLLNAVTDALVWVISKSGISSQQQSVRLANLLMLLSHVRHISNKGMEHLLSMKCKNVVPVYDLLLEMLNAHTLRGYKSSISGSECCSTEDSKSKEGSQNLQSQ
T1 sequence (P19785 whole entry, looked up): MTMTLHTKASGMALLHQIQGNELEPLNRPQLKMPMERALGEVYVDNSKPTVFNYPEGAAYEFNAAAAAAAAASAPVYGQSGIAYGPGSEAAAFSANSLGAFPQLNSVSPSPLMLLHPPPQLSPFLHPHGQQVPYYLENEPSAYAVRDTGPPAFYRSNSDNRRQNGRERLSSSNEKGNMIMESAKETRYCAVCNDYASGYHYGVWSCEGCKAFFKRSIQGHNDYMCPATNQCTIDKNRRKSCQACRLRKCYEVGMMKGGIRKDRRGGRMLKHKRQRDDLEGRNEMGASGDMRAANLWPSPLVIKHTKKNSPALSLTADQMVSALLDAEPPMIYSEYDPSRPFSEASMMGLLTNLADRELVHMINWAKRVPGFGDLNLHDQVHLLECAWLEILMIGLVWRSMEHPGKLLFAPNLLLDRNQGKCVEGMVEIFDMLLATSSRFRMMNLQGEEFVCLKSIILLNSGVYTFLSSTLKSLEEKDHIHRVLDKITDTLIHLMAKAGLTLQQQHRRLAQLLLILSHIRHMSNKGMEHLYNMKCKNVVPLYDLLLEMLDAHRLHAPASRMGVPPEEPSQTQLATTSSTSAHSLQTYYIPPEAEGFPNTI

| Compound | relative binding affinity (RBA) [1] | Effect [2] | Effect [3] | Effect [4] | Effect [8] | inhibition [9] [%] | inhibition [10] [%] | Effect [11] | Effect [12] | Effect [13] | Effect [14] | Effect [18] | inhibition [19] [%] | further results |
| --- | --- | --- | --- | --- | --- | --- | --- | --- | --- | --- | --- | --- | --- | --- |
| CC(c1ccc(O)cc1Cl)C(C)c1ccc(O)cc1Cl (centres undefined) | 4.5 | 11.8 | 41.6 | 40.7 | – | – | – | – | – | – | – | – | – | – |
| CC(c1cccc(O)c1)C(C)c1cccc(O)c1 (centres undefined) | 1 | 11.9 | – | – | 13.1 | 13 | 25 | 14.4 | 43 | 39 | 36.5 | – | – | Effect [5]: 11.7; Effect [6]: 12.6; Effect [7]: 12.4 |
| CC(c1ccc(O)cc1Br)C(C)c1ccc(O)cc1Br (centres undefined) | 3.4 | – | – | – | – | – | – | – | – | – | – | – | – | – |
| CC(c1cc(O)ccc1O)C(C)c1cc(O)ccc1O (centres undefined) | 0.01 | – | – | – | – | – | – | – | – | – | – | – | – | – |
| CC(c1ccc(O)cc1F)C(C)c1ccc(O)cc1F (centres undefined) | 15 | 11.8 | 50.2 | 51.4 | – | – | – | – | – | – | – | – | – | – |

The next lines start with results.

| relative binding affinity (RBA) [1] | Effect [2] | Effect [3] | Effect [4] | Effect [8] | inhibition [9] [%] | inhibition [10] [%] | Effect [11] | Effect [12] | Effect [13] | Effect [14] | Effect [18] | inhibition [19] [%] | Compound | further results |
| --- | --- | --- | --- | --- | --- | --- | --- | --- | --- | --- | --- | --- | --- | --- |
| 5.2 | – | – | – | 17.4 | 5 | 20 | 14.4 | 45.4 | 40.6 | 35.6 | 12.5 | 35 | Cc1ccc(O)cc1C(C)C(C)c1cc(O)ccc1C (centres undefined) | Effect [15]: 14.2; Effect [16]: 13.7; Effect [17]: 11.1; Body weight (Rattus norvegicus [20]): 1.5; Body weight (Rattus norvegicus [21]): 1.1; Tumors (Rattus norvegicus [22]): 25%; Tumors (Rattus norvegicus [23]): 15%; Tumors (Rattus norvegicus [24]): 4%; Tumors (Rattus norvegicus [25]): 29%; No. of tumors (Rattus norvegicus [26]): 23; No. of tumors (Rattus norvegicus [27]): 25; No. of tumors (Rattus norvegicus [28]): 25; No. of tumors (Rattus norvegicus [29]): 23; Tumors (Rattus norvegicus [30]): 4%; Tumors (Rattus norvegicus [31]): 56%; Tumor area (Rattus norvegicus [32]): 245; Tumors (Rattus norvegicus [33]): 56%; Tumors (Rattus norvegicus [34]): 11%; Tumor area (Rattus norvegicus [35]): 283 |
| 12 | 12.5 | 38.8 | 45.2 | – | – | – | – | – | – | – | 47 | – | CCc1cc(O)ccc1C(C)C(C)c1ccc(O)cc1CC (centres undefined) | – |
| 1.7 | – | – | – | – | 21 | 24 | 14.4 | 40.1 | 39.3 | 37.2 | 41.8 | 30 | CC(c1cc(O)ccc1Cl)C(C)c1cc(O)ccc1Cl (centres undefined) | Effect [36]: 26.5; Effect [17]: 11.1; Effect [37]: 13 |
| 12 | – | – | – | 34.8 | 12 | 26 | – | 43.3 | – | – | 42.2 | 28 | CC(c1ccc(O)cc1)C(C)c1ccc(O)cc1 (centres undefined) | Effect [36]: 28; Effect [38]: 17.7; Effect [17]: 11.8; Effect [37]: 22.6; Effect [39]: 14.4; Effect [40]: 38.7; Effect [41]: 37.8 |
| 29 | 11.8 | – | – | – | – | – | – | – | – | – | – | – | Cc1cc(O)ccc1C(C)C(C)c1ccc(O)cc1C (centres undefined) | Effect [36]: 39.4; Effect [38]: 29.2; Effect [37]: 36.5 |
| 2.1 | 12.5 | 15.4 | 20.3 | 34.6 | – | 25 | 14.4 | 50.6 | 39.1 | 38.7 | 26.2 | 26 | CC(c1ccc(O)cc1O)C(C)c1ccc(O)cc1O (centres undefined) | – |
